Sampled rows, rich in hits. Any-hit rate of the full collection: about 1.6%.
ARFGAP1 inhibitor: inhibits rat ARF GTPase activating protein 1; AID 651572; inhibition, % at 16.5 µM; hit rate 0.26% among 360,000; Arfgap1-stimulated ARF1 GTP hydrolysis, GDP FP detection;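 active means inhibition above a per-plate limit, mean inhibition of low control wells plus 3 SD, cut at about 25% in these data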;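 further: 0% = DMSO wells with enzyme and 100% = wells lacking Arfgap1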
Target sequence (Q62848 1-136 limits assumed): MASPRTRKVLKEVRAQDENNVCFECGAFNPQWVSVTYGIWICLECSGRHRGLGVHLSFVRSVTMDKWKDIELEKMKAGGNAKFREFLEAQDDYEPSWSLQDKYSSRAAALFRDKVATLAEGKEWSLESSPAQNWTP
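Replicates: Single well per compound | Assay system: Truncated rat Arfgap1 GAP domain | Control set: No-Arfgap1 wells (100%) versus DMSO full-reaction wells (0%) | Times: Enzyme reaction 120 min at 25 °C after 20 min preincubation | Reagent: Human ARF1(Δ1-17)-GTP substrate | Measured by: Tracer-displacement fluorescence polarization with EDTA stop, 620/688 nm | Measure: Percent inhibition of Arfgap1-stimulated GTP hydrolysis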
ASAP1 GAP inh: inhibitors of human ASAP1 ArfGAP activity; ASAP1-stimulated ARF1 GTP hydrolysis, GDP FP detection; hit rate 0.19% among 360,000; inhibition, % at 16.5 µM; AID 624377; in the data active means inhibition above about 25%;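 further: 0% = vehicle with enzyme and substrate and 100% = no enzyme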
Target sequence (Q9ULH1 325-724 limits assumed): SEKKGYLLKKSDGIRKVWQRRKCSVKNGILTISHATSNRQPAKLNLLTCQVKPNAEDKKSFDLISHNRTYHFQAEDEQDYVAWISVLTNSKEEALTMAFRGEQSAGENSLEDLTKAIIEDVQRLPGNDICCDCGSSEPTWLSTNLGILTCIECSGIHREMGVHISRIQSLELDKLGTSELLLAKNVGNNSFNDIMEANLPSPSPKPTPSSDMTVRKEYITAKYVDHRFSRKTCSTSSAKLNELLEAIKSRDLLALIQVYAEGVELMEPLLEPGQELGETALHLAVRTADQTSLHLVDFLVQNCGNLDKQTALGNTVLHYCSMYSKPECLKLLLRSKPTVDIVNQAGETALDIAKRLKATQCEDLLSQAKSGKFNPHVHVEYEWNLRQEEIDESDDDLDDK
Neddylation inh: inhibitors of human cullin neddylation; TR-FRET cullin neddylation, biochemical; inhibition, % at 25 µM; hit rate 0.58% among 360,000; AID 651699; in the data active means inhibition above about 36%
H9c2 protect: modulators protecting cardiomyocytes from myocardial damage | hit rate 0.63% among 360,000 | H9c2 cardiomyocytes, H2O2 injury protection, ATPLite, 2 h | AID 588492 | protection from H2O2 cell death, % at 20 µM;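 active means compounds giving at least 50% protection of heart cells from peroxide-induced death in the single-dose screen, raw or plate-pattern-corrected value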;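 further: 0% = DMSO wells with peroxide and 100% = DMSO wells without peroxide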
Neddyl inh conf: confirmation of human cullin neddylation inhibitors; shares compounds with Neddylation inh; TR-FRET cullin neddylation biochemical assay; calls only at 25 µM; hit rate 13% among 1,800; AID 652217; in the data active means inhibition above about 40%;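 further: neddylation substrate is the cullin 1 ring ligase complex with SKP2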
An asterisk follows results filed as active; i = inactive; . = not tested or not shown; + = active, no number.

SMILES	ARFGAP1 inhibitor	ASAP1 GAP inh	Neddylation inh	H9c2 protect	Neddyl inh conf
CN(C)c1ccc(C=c2c3ccccc3n3c2cc(-c2ccccc2)[n+]3C)cc1	2	10	-1	-20	.
Oc1cccc(NC(=S)N=Nc2c(O)[nH]c3ccccc23)c1	10	6	-30	23	.
Cc1ccc(N(CC(=O)N/N=C/c2cc(C)n(-c3ccccc3)c2C)S(C)(=O)=O)c(C)c1	3	-5	11	-10	.
COc1cc2c(cc1OC)C(C1C(=O)CC(C)(C)CC1=O)N(C(=O)CCl)CC2 (stereo not drawn)	-14	-6	41*	-1	i
O=C(NN=Cc1ccc(O)c(O)c1)c1ccccc1	.	.	-9	28	.
CCOc1ncccc1C(=O)Nc1cccc(-c2nc3cccnc3s2)c1	-6	-6	-15	64*	.
CC(=O)Nc1cccc(NC(=O)c2cc(-c3cccnc3)nc3ccc(Cl)cc23)c1	17	1	-16	65*	.
CN(CCO)S(=O)(=O)c1ccc2c(c1)C(=NO)c1cc(S(=O)(=O)N(C)CCO)ccc1-2	1	7	49*	3	i
c1coc(C2Nc3ccccc3C3OCCC23)c1 (stereo not drawn)	17	0	40*	-1	i
O=C(NCC1CCCO1)c1cccc(C(=O)NCC2CCCO2)c1 (stereo not drawn)	-1	-2	-1	7	.
CCOC(=O)C1=CCN(S(=O)(=O)c2ccc(C)cc2)C1c1ccc(C(C)C)cc1 (stereo not drawn)	5	-13	-7	-6	.
COc1ccc(C)cc1NC(=O)c1nn(-c2ccccc2)cc1OC	7	13	49*	8	i
Nc1[nH]c(C(=O)c2ccc(Br)cc2)c(-c2ccccn2)c1C(=O)NCCc1c[nH]c2ccccc12	8	-1	.	.	.
CC(=O)Nc1cccc(N/C=C(\C=O)c2nc3ccccc3o2)c1	1	0	55*	33	i
O=C(NN1C(=O)c2ccccc2NC1c1ccoc1)c1ccccc1 (stereo not drawn)	-11	-2	.	3	.
COc1ccc(/C=N/NC(=O)c2cccnc2)cc1CSc1nc2ccccc2s1	3	-4	12	58*	.
COc1ccc2c(c1)[C@@H](NC(=O)c1ccncc1)[C@H](C)[C@H]2c1ccccc1	5	2	.	.	.
COC(=O)c1[nH]c2cc(OC)ccc2c1NC(=O)c1ccc2c(c1)OCO2	11	-2	42*	6	i
Cc1nc(C(=O)NCCCO)cc2c1[nH]c1ccccc12	2	-5	44*	4	i
CCN1CCN(C(=O)c2ccc3nc(-c4ccccc4)c(-c4ccccc4)nc3c2)CC1	0	-18	60*	-1	+
CCc1noc2cc(-c3ccccc3)n(C)c(=O)c12	-11	11	.	.	.
C(=C\c1ccc2nncn2c1)/c1ccccc1	3	16	45*	3	+
O=C(O)c1ccc(/C=N/NC(=O)c2cc3c(ccc4ccccc43)o2)cc1	14	11	43*	8	i
COC(=O)[C@]12C[C@H](CC(=O)N3CCN(C(=O)c4ccco4)CC3)C(=O)N(Cc3ccc4c(c3)OCO4)C1=C[C@H](COCc1ccccc1)O[C@@H]2C	4	-11	.	.	.
C/C(=N\NC(=O)c1nnn(-c2nonc2N)c1CN(C)c1ccccc1)c1ccccc1O	18	-4	.	57*	.
SMILES	ARFGAP1 inhibitor	ASAP1 GAP inh	Neddylation inh	H9c2 protect	Neddyl inh conf
O=c1c[n+]([O-])c2ccccc2n1OCc1ccccn1	-5	9	37*	12	i
CN1CCC[C@H]1CCNc1ccc2c(=O)c3ccccc3n(C)c2c1	2	-1	.	20	.
COc1ccc(/C=N/NC(=O)c2ccc(O)cc2O)cc1CSc1ccccn1	16	16	43*	7	i
CC(C)C[C@H]1COc2c(Cl)cccc2S(=O)(=O)N1Cc1cccc(Cl)c1	7	-12	.	.	.
Cc1c(C(=O)NCc2cccc(Cl)c2)sc(=O)n1Cc1cccc(F)c1	-3	6	0	-3	.
Cc1ccc(-c2ccc(C(=O)Nc3ccccc3)o2)c2ccccc12	-1	-3	40*	-6	i
O=C(Nc1cccc(-c2cnc3ccccc3n2)c1)c1ccccc1	7	4	-13	2	.
Brc1ccc(CNc2ccc3ncccc3c2)cc1	-1	6	48*	-16	.
CCOCCCn1c(C)nc2c(c1=O)c1nc3ccccc3nc1n2CCC1=CCCCC1	8	6	45*	-11	i
CCOC(=O)N[C@@H](Cc1cccnc1)C(=O)N1CCC[C@H]1C(=O)NCCc1ccccc1Cl	11	12	.	.	.
COc1ccc(NC(=O)CSc2nc3nc(-c4cccs4)cc(C(F)(F)F)c3c(=O)[nH]2)c(OC)c1	-5	-5	54*	-1	i
CCCCCCCCN1C(=O)[C@@H](CC(=O)NCC23CC4CC(CC(C4)C2)C3)C[C@@]2(C(=O)OC)C1=C[C@H](C1CCCC1)O[C@@H]2C	-11	-1	.	.	.
O=c1c2ccccc2nc(/C=C/c2cc(Br)ccc2O)n1CCCO	6	3	1	50*	.
Cc1ccc(S(=O)(=O)Nc2nc3ccccc3nc2NCC2CCCO2)cc1 (stereo not drawn)	0	-8	40*	9	i
COc1ccc(C(CC(=O)N2CCCCC2)c2c(OC)cc(OC)c3ccc(=O)oc23)cc1 (stereo not drawn)	9	13	47*	5	+
Cc1ccc(C(=O)N/N=C\c2ccc(-c3ccc(Cl)c(Cl)c3)o2)cn1	0	7	43*	8	i
O=C1N/C(=C/c2cccn2-c2ccccc2)C(=O)N1Cc1ccccc1F	2	10	38*	2	i
COc1cc2nc(Nc3ccc(C)c(C)c3)nc(N)c2cc1OC	2	14	33	-3	.
CCOC(=O)c1oc2cc(O)cc(C)c2c1C	17	0	41*	-9	+
O=c1ccc(/C=C/c2ccccc2)nn1Cc1ccc(F)cc1	3	3	45*	-5	i
COc1cc(-c2cnc3c(NC(C)=O)cc(-c4ccccc4CN(C)C)cn23)cc(OC)c1OC	-3	-3	.	4	.
CCOC(=O)N1CCN(S(=O)(=O)c2ccc3c4c(cccc24)C(=O)N3)CC1	-1	-2	52*	0	+
CCN1CCN(C(=O)c2cn(CCOC)c(=O)c3c2c2ccccc2n3C)CC1	0	0	49*	-4	i
COc1ccc(-c2cc(=O)c3cc(O)ccc3o2)cc1	5	2	50*	-10	.
COc1ccc(NS(=O)(=O)c2cccc(C(=O)N/N=C/c3cn(-c4ccccc4)nc3-c3ccccc3)c2)cc1	3	2	33	7	.
O=C(N/N=C/c1ccc(F)cc1)c1ccc(-n2cnnn2)cc1	5	-19	-1	12	.
C(=N\N=C\c1cccnc1)/c1cccnc1	.	.	-35	-2	.
O=C1C(Nc2ccccc2)=C/C(=N/S(=O)(=O)c2cccs2)c2ccccc21	.	.	-53	-10	.
COC(=O)C1=C(C(=O)OC)C2CCCC1C1N=NN(c3ccccc3)C21 (stereo not drawn)	-3	-5	.	.	.
O=C(CSc1nnc(-c2ccccc2)n1Cc1ccccc1)NNC(=O)c1ccccc1O	0	2	20	59*	.

Source: PubChem BioAssay (several laboratories)
